Only some compounds are listed: those with a hit (about 5.3% of all), similar ones and a draw of the others.
Mdm2-MdmX inh: inhibitors of human Mdm2/MdmX interaction. O15151+Q00987. SaOS-2 split-luciferase Mdm2/MdmX complementation, luminescence. inhibition, % at 8 µM. hit rate 3% among 330,000;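 active = inhibition of at least 50% at 8 µM in the primary screen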
Target sequence (O15151 whole entry, looked up): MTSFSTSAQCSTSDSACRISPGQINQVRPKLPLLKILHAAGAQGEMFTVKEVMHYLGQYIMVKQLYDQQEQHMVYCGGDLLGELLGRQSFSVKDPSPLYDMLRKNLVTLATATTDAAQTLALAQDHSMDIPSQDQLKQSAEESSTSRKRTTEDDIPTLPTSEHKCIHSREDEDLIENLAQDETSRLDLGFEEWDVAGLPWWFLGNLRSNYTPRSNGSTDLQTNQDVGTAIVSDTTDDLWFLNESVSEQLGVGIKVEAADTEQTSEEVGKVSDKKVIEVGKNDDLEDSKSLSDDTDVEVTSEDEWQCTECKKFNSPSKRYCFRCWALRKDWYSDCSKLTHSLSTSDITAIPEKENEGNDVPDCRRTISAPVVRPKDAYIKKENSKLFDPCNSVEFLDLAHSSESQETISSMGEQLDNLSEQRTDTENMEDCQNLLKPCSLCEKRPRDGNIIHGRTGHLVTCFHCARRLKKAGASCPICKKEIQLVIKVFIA
Target sequence (Q00987 whole entry, looked up): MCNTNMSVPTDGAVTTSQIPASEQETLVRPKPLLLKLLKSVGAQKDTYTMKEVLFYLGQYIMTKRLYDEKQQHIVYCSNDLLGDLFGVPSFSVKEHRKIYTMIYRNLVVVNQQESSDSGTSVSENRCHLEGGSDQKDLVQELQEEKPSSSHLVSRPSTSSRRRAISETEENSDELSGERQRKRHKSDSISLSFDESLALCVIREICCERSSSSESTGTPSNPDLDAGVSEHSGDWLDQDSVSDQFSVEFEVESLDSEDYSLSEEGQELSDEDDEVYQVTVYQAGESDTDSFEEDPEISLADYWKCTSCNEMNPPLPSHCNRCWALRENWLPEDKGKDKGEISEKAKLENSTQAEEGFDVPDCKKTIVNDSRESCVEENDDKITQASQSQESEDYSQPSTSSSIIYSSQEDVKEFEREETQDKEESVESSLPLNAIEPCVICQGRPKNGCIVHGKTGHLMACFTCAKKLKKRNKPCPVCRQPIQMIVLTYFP
CSC inhib: cancer stem cell inhibition | cancer stem cell-like cells viability, luminescence | inhibition, % at 7.5 µM | hit rate 1.1% among 300,000 | AID 2717; in the data active = inhibition above about 75%; inconclusive = no clear call, values can overlap the other calls; tested in HMLE shEcad cells
Calb FLC: C. albicans growth modulation with fluconazole; C. albicans CaCi-2 (fluconazole-resistant clinical isolate) + fluconazole, Alamar Blue growth, 48 h; growth inhibition, % (test concentration not listed); hit rate 0.57% among 300,000; AID 1979;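 active = growth inhibition above about 58% in most replicates, limit read from the data, passing the limit was not always enough; inconclusive = exactly half the replicates above a set limit; inactive = most replicates below a set limit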;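 also: all wells also contain fluconazole at 8 µg/ml as a sub-toxic cotreatment; 0% = median of DMSO wells and 100% = median of geldanamycin control wells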
Beta apoptosis: blocks beta cell apoptosis | INS-1E cytokine-induced death, ATP luminescence, 48 h; percent of positive-control rescue, neutral wells zero | protection from apoptosis, % (no concentration beside the values) | hit rate 0.8% among 300,000;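 active = Every replicate reaches about 75%, or at least half do and their mean reaches it too, limit read from the data; inconclusive = At least half of replicates reach the limit but their mean does not; inactive = Under half of replicates reach the limit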;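 also: 0% = cytokine-treated negative control wells and 100% = positive control rescue; higher means more ATP so stronger rescue from cytokine killing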
T cruzi inh: blocks replication of Trypanosoma cruzi; hit rate 1.4% among 300,000; T. cruzi beta-gal in NIH3T3, luminescence, 90 h; inhibition, % (no concentration beside the values);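 active = mean inhibition across valid replicates above about 55%, limit read from the data; inconclusive = mean below that limit but half or more replicates reach it; inactive = mean below it, under half of replicates reach it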;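 also: signal also drops with host cell toxicity which is not excluded here; 0% = plate median of DMSO wells and 100% = zero luminescence signal; higher percent means less beta-gal luminescence so fewer parasites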
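Test system: β-gal T. cruzi (Tulahuen C4) inside NIH/3T3 cells / Quantity: 5,000 cells/well / Measured by: luminescence from GalScreen with 0.05% NP40, read after 60 min / Medium: DMEM plus 2% FBS / Measure: parasite load inhibition, % / Reagent: Tulahuen C4 trypomastigotes, 5000/well / Schedule: co-culture of at least 90 h after 3 h attachment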
NALP3 yeast inh: blocks the NALP3 inflammasome reconstituted in yeast. Yeast reconstituted NLRP3/ASC/caspase-1, beta-gal luminescence, 24 h. inhibition, % at 10 µM. hit rate 0.39% among 330,000;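 active = inhibition of 50% or more; inactive = inhibition below 50%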;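 also: plate controls were induced DMSO wells for no effect and uninduced yeast grown without galactose for full effect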
Mdm2 MdmX conf: human Mdm2/MdmX binding inhibition, confirmed; shares compounds with Mdm2-MdmX inh; luminescent assay; inhibition, % at 8 µM; hit rate 55% among 10,000; in the data active = inhibition above about 40%
FLuc counter: counter-screen for Mdm2/MdmX inhibitors: full-length luciferase; SaOS-2 full-length luciferase counterscreen, luminescence; AID 504607; hit rate 77% among 6,200; shares compounds with Mdm2-MdmX inh; inhibition, % at 8 µM;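 active = mean inhibition at 8 µM reaching about 37%, which flags the compound as non-specific, limit read from the data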;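 also: p53-null SaOS-2 cells with luciferase driven by a doxycycline-inducible promoter; compound on cells about two nights before reading with doxycycline added after day one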
* hit, by the source's call; u = inconclusive; x = no result shown.

SMILES | Mdm2-MdmX inh | CSC inhib | Calb FLC | Beta apoptosis | T cruzi inh | NALP3 yeast inh | Mdm2 MdmX conf | others
COc1ccc(-c2nnc(SCC(=O)O)n2Cc2ccccc2)cc1 | 16 | -27 | 12 | -5 | -5 | 9 | x
CCCCCCCC(=O)Nc1cc(C(=O)NCc2ccc(C)cc2)ccc1N1CCC2(CC1)CC(c1cccc(Br)c1)=NO2 | 39 | -18 | 7 | 5 | -12 | 12 | x
CC1(C)C(=O)Nc2ccccc2N1C(=O)COC(=O)CCSc1ccccc1 | -13 | -2 | 3 | -3 | 0 | 12 | x
O=C(NCc1ccco1)C(c1ccco1)N(Cc1cccs1)C(=O)Cn1nnc2ccccc21 (centres undefined) | -11 | -8 | 6 | 4 | -5 | 3 | x
COc1ccccc1C/C(N)=N/OC(=O)c1ccc2c(c1)OCO2 | 78* | -8 | 19 | -1 | 2 | 9 | 41* | FLuc counter=70*
Cc1ccc(S(=O)(=O)N2CCOCC2)cc1C(=O)Nc1nc(-c2ccccn2)cs1 | 76* | 27 | x | 76* | x | 6 | 65* | FLuc counter=30
COc1ccc(-c2ccc3oc(-c4ccc(OC)cc4)c(C#CC4(O)CCCCC4)c3c2)cc1 | 70* | 77* | 2 | 0 | 32 | -4 | 32
O=C(CCl)N(CCCNC(=O)C(F)(F)F)c1ccc([N+](=O)[O-])cc1 | 93* | 17 | 1 | -3 | -12 | 17 | 72* | FLuc counter=38*
Cc1ccc(N2C(=O)C3CC(c4ccccc4)=C4C5C=CC(C6C(=O)N(c7ccc(C)cc7)C(=O)C56)C4C3C2=O)cc1 (centres undefined) | -28 | -8 | 0 | 5 | 43 | 4 | x
Cn1nc(C(=O)Nc2cccc(S(=O)(=O)N3CCCC3)c2)c2ccccc2c1=O | 54* | x | x | -8 | x | 7 | 2
COc1ccc2nc(NC(=O)c3ccccc3C(=O)O)sc2c1 | 15 | -9 | -8 | -6 | -5 | 17 | x
COc1ccccc1CNC(=O)CSc1cc(=O)n(C)c2ccccc12 | 14 | -16 | 10 | -1 | -16 | 3 | x
O=[N+]([O-])c1c(Nc2cccc(O)c2)cc(Cl)c2nonc12 | 100* | 69 | 63 | 34 | 60* | 39 | 100* | FLuc counter=51*
CNc1cc(C(F)(F)F)nc(-c2ccccn2)n1 | -3 | -9 | -2 | -4 | -20 | -12 | x
O=C(Nc1nnc(C2CC2)o1)c1ccc(S(=O)(=O)N2CCCc3ccccc32)cc1 | 50* | 22 | u | 27 | 59* | 5 | 44* | FLuc counter=71*
C[C@@H]1CC[C@]2(C(=O)O)CC[C@]3(C)C(=CCC4[C@@]5(C)CC[C@H](O)[C@@](C)(C(=O)O)C5CC[C@]43C)C2[C@]1(C)O (some centres undefined) | -4 | -14 | x | -9 | x | 18 | x
Cc1ccc(N(C)S(=O)(=O)c2ccc(-c3cnc(C4CC4)o3)cc2)cc1 | 61* | 72 | 26 | 25 | 11 | 0 | 55* | FLuc counter=79*
Cc1ccc(-n2nc(C)c3c(C)c(CCC(=O)Nc4ccc(CN5CCCC5)cc4)c(C)nc32)cc1 | 89* | u | 0 | 41 | 72* | 2 | 50* | FLuc counter=25
O=C(Nc1ccc(OC(F)F)cc1)c1ccccn1 | -7 | x | -57 | -4 | -20 | -4 | x
Cc1cc(C)cc(N=c2c([N+](=O)[O-])nn(-c3ccc4c(c3)OCCO4)n2O)c1 | 70* | 31 | 6 | -4 | 58* | -40 | 65* | FLuc counter=45*
O=C(CN1C(=O)S/C(=C\C=C\c2ccccc2)C1=O)N1CCCCC1 | 25 | 2 | -6 | 10 | -2 | 6 | x
Cc1cc(/C=C2\Cc3ccccc3C2=O)c(C)n1-c1ccccc1 | 80* | 14 | 18 | 2 | 0 | 11 | 64* | FLuc counter=73*
COc1ccc(C[C@H]2CN3C(=NC[C@@H]3Cc3ccc(O)cc3)N2C[C@H](C)NC(=O)c2ccc(C)c(Br)c2)cc1 | 86* | 21 | 13 | -1 | 20 | 0 | 36
COc1cc(NC(=O)CS(=O)(=O)c2ccc(C)cc2)cc(OC)c1OC | -17 | -5 | x | -5 | x | 4 | x
O=c1[nH]ncn1-c1ccccc1C(F)(F)F | -4 | -6 | -32 | 0 | -10 | -13 | x
SMILES | Mdm2-MdmX inh | CSC inhib | Calb FLC | Beta apoptosis | T cruzi inh | NALP3 yeast inh | Mdm2 MdmX conf | others
Cc1ccc(NC(=O)CCN2CCN(C/C=C/c3ccccc3)CC2)cc1C | 14 | x | -4 | x | 43 | 20 | x
CCCCCCc1cc2cc(C(=O)Nc3ccccc3)c(=O)oc2cc1O | 97* | 100* | -2 | 112* | 5 | -15 | 61* | FLuc counter=57*
CCOC(=O)/C=C(\C)Sc1cc(=O)oc2ccccc12 | 55* | 53 | u | -38 | 1 | 27 | 34
C#CCOCCOCCOCCNc1nc(N2CCN(C(=O)CCCCCCCCCCNC(=O)[C@@H](CCSC)n3cc(CCO)nn3)CC2)nc(N2CCN(C(=O)CCCCCCCCCCNC(=O)[C@H]([C@@H](C)CC)n3cc(CCCCCN)nn3)CC2)n1 | 92* | -5 | x | 99* | x | 19 | 31
CCOC(=O)c1nnn(CC(=O)NC(=O)Nc2cccc(CC)c2)c1C(=O)OCC | 15 | -20 | 7 | 0 | -3 | -15 | x
Cc1ccc(-c2cc3nc(-c4ccccc4)cc(N4CCOCC4)n3n2)cc1 | x | x | 9 | x | 32 | x | x
FC(F)Sc1ccc(NC(=S)NCC2CCCCC2)cc1 | 65* | 48 | -62 | 11 | 23 | 27 | -4
COc1cc(C(=O)Oc2ccccc2/C=N/NC(=O)c2ccc(Cl)cc2Cl)cc(OC)c1OC | 56* | 22 | -3 | 92* | 10 | 11 | 23
O=C(COc1ccc(C(=O)Nc2ccc(Cl)cc2)cc1)NCc1ccccc1 | 62* | 2 | 4 | -6 | -10 | 7 | 24
COc1ccc(NC(=O)c2oc3ccc(S(=O)(=O)N4CCC5(CC4)OCCO5)cc3c2C)cc1 | 71* | 0 | 0 | -1 | -1 | -14 | 35
CCn1c(O)c(N=NC(=O)c2cccnc2)c2cc(Br)ccc21 | 36 | 38 | 7 | 6 | -5 | 12 | x
CCC(=O)c1ccc(N2CCN(C(=O)c3ccc(F)cc3)CC2)c(F)c1 | 12 | -6 | 1 | 1 | -6 | 4 | x
CN1C(=O)c2ccccc2C(C(=O)NCc2ccco2)C1c1c[nH]c2ccccc12 (centres undefined) | 27 | -7 | 1 | -3 | 10 | 7 | x
Cc1ccc(S(=O)(=O)Nc2cc(C(C(=O)OC(C)C)C(=O)C(F)(F)F)c(O)c3ccccc23)c(C)c1 (centres undefined) | 19 | 24 | 21 | 40 | -9 | -11 | x
Cc1cccc(NC(=O)c2ccc(C(=O)Nc3cccc(C)c3)nc2)c1 | 56* | 60 | -6 | 1 | -30 | 14 | 52* | FLuc counter=56*
CCOc1cc(-c2cc(-c3ccc(N)cc3)nc(N)c2C#N)ccc1O | 51* | 37 | -13 | 0 | 21 | 10 | 26 | FLuc counter=124*
Cc1cc(-c2nnc(SCC(=O)NC3CCCC3)o2)no1 | 6 | -2 | -2 | -5 | 1 | 2 | x
